In ChEMBL document CHEMBL6096655, “Discovery of a novel, selective CK2 inhibitor class with an unusual basic scaffold” (Eur J Med Chem, 2025):

Tests used:
[1] = target: Casein kinase I isoform gamma-1 (Homo sapiens) (UniProt Q9HCP0); experiment: Inhibition of human recombinant GST tagged CSNK1G1 expressed in insect cells at 2 uM by Eurofins kinase assay relative to control
[2] = Upregulation of PARP cleavage in human U-937 cells by measuring signal 2 at 10 uM measured after 48 hrs by immunoblot analysis; type: functional
How it was run: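 U937 cells exposed to compound or DMSO for 48 h, then lysed in Laemmli buffer. Lysates were run on 8–16% gradient SDS-PAGE, semi-dry blotted to PVDF and probed for PARP. Detection used IR-fluorescent secondary antibodies. The cleaved/uncleaved PARP signal ratio was obtained by densitometry. Results are representative of two independent experiments.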

[3] = Upregulation of PARP cleavage in human U-937 cells by measuring signal 2 at 30 uM measured after 48 hrs by immunoblot analysis; type: functional
How it was run: (§1)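 U937 lymphoma cells grown in RPMI with 2 mM L-glutamine, 1 % pen/strep and 10 % FCS; exposed to compound or DMSO solvent control for 48 h. Total cellular proteins harvested and immunoblotted with an antibody against phosphorylated CK2-substrate motifs and for PARP. Read-out is the densitometric ratio of cleaved to uncleaved PARP signal. Representative of two independent experiments.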

786-0 = experiment: Induction of cell death in human 786-0 cells assessed as cell viability measured after 11 hrs by CellCyteX live-cell microscopy analysis; type: functional, cell-based; details: dose 10-20 µM
How it was run: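 786-O cells seeded at 3×10³ per well and grown 24 h. Compound was then added in culture medium containing 125 nM Cytotox Green, at 0.2% (v/v) final DMSO, and kept at 37 °C in 5% CO₂. Green fluorescence images of dead cells were taken every 3 h by live-cell microscopy and normalized to the DMSO control. Results are representative of three independent measurements.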

[4] = target: Dual specificity tyrosine-phosphorylation-regulated kinase 1A (Homo sapiens) (UniProt Q13627); experiment: Inhibition of human DYRK1A at 2 uM by Eurofins kinase assay relative to control
[5] = target: Dual specificity tyrosine-phosphorylation-regulated kinase 1B (Homo sapiens) (UniProt Q9Y463); experiment: Inhibition of human recombinant DYRK1B at 2 uM by Eurofins kinase assay relative to control
[6] = target: Proto-oncogene tyrosine-protein kinase Src (Homo sapiens) (UniProt P12931); experiment: Inhibition of human recombinant SRC at 2 uM by Eurofins kinase assay relative to control
[7] = system: Receptor-type tyrosine-protein kinase FLT3 (Homo sapiens), P36888 [D835Y]; experiment: Inhibition of human recombinant his tagged FLT3 D835Y expressed in insect cells at 2 uM by Eurofins kinase assay relative to control
[8] = target: T1, Hsp90 co-chaperone Cdc37 (Homo sapiens) (UniProt Q16543); experiment: Inhibition of CDC37 phosphorylation in human 786-O cells at 6 uM measured after 48 hrs by immunoblot analysis relative to control
T1 sequence (whole entry): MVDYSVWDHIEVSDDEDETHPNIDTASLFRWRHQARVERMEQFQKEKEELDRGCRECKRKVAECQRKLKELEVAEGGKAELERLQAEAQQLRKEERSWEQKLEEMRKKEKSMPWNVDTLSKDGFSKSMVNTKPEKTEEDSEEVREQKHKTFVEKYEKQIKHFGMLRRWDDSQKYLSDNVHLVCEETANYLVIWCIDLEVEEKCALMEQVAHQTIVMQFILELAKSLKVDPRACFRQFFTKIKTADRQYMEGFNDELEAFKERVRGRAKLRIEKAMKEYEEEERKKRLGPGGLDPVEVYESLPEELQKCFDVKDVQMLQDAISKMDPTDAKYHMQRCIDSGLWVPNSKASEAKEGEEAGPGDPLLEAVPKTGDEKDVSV

[9] = target: Eukaryotic translation initiation factor 2 subunit 2 (Homo sapiens) (UniProt P20042); experiment: Inhibition of eIF2beta phosphorylation in human 786-O cells at 10 uM measured after 48 hrs by immunoblot analysis relative to control
U-937 = experiment: Antiproliferative activity against human U-937 cells assessed as inhibition of cell growth measured after 3 to 4 days by MTT assay; type: functional; details: time 3-4 day
How it was run: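 786-O or U937 cells grown in RPMI with 2 mM L-glutamine, 1% pen/strep and 10% FCS. Cells were seeded at 5000 per well and left overnight, then switched to 1% FCS medium containing compound or DMSO (max. 0.2% final). Growth ran 3–4 days at 37 °C in 5% CO₂ without medium change, followed by MTT read-out. GI50 is the mean ± SD of at least two independent experiments.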

[10] = Upregulation of PARP cleavage in human U-937 cells by measuring signal 2 at 15 uM measured after 48 hrs by immunoblot analysis; type: functional; how it was run: as §1
[11] = target: Homeodomain-interacting protein kinase 1 (Homo sapiens) (UniProt Q86Z02); experiment: Inhibition of human recombinant HIPK1 at 2 uM by Eurofins kinase assay relative to control
Homo sapiens = species: Homo sapiens; experiment: Inhibition of human recombinant His-tagged PIK3CA/PIK3R1 at 2 uM by Eurofins kinase assay relative to control
[12] = target: Dual specificity tyrosine-phosphorylation-regulated kinase 2 (Homo sapiens) (UniProt Q92630); experiment: Inhibition of human DYRK2 at 2 uM by Eurofins kinase assay relative to control
[13] = target: Serine/threonine-protein kinase pim-1 (Homo sapiens) (UniProt P11309); experiment: Inhibition of human recombinant PIM1 at 2 uM by Eurofins kinase assay relative to control
[14] = target: Serine/threonine-protein kinase 17A (Homo sapiens) (UniProt Q9UEE5); experiment: Inhibition of human STK17A at 2 uM by Eurofins kinase assay relative to control
[15] = target: Serine/threonine-protein kinase Chk1 (Homo sapiens) (UniProt O14757); experiment: Inhibition of human recombinant CHK1 at 2 uM by Eurofins kinase assay relative to control
[16] = target: T1, Hsp90 co-chaperone Cdc37 (Homo sapiens); experiment: Inhibition of CDC37 phosphorylation in human 786-O cells at 10 uM measured after 48 hrs by immunoblot analysis relative to control
[17] = target: Vascular endothelial growth factor receptor 3 (Homo sapiens) (UniProt P35916); experiment: Inhibition of human recombinant FLT4 at 2 uM by Eurofins kinase assay relative to control
[18] = Upregulation of PARP cleavage in human U-937 cells by measuring signal 2 at 5 uM measured after 48 hrs by immunoblot analysis; type: functional; how it was run: as §1
[19] = target: cAMP-dependent protein kinase catalytic subunit alpha (Homo sapiens) (UniProt P17612); experiment: Inhibition of human recombinant PRKACA at 2 uM by Eurofins kinase assay relative to control

Sequence of Dual specificity tyrosine-phosphorylation-regulated kinase 1B (Homo sapiens) (Q9Y463 whole entry, looked up): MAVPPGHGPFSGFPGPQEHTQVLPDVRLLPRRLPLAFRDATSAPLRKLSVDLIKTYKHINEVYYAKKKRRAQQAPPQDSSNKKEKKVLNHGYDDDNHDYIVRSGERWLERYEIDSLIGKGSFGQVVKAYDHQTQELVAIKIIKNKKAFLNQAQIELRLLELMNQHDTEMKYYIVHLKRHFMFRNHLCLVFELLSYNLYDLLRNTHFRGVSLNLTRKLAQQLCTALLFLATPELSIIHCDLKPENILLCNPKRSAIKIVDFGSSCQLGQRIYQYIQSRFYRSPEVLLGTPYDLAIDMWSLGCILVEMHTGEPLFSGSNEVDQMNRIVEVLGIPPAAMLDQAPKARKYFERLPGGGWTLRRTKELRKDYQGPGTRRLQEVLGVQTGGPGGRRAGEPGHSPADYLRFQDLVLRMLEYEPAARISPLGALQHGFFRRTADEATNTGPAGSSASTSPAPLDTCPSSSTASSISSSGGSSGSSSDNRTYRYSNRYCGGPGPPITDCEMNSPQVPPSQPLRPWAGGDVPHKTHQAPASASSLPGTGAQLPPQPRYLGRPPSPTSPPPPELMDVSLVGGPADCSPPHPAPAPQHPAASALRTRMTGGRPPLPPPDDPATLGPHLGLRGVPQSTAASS
Sequence of Serine/threonine-protein kinase 17A (Homo sapiens) (Q9UEE5 whole entry): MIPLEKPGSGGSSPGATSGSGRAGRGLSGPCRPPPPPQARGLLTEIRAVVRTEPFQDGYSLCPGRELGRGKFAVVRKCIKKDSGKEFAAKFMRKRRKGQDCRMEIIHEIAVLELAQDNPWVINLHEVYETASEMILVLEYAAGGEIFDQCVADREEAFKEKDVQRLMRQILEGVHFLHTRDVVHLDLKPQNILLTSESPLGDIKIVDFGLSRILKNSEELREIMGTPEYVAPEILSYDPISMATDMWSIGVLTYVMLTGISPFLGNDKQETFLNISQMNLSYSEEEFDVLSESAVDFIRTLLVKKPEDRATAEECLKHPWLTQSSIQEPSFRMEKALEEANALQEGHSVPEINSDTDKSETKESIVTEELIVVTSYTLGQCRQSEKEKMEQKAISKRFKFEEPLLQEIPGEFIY
Sequence of Serine/threonine-protein kinase Chk1 (Homo sapiens) (O14757 whole entry): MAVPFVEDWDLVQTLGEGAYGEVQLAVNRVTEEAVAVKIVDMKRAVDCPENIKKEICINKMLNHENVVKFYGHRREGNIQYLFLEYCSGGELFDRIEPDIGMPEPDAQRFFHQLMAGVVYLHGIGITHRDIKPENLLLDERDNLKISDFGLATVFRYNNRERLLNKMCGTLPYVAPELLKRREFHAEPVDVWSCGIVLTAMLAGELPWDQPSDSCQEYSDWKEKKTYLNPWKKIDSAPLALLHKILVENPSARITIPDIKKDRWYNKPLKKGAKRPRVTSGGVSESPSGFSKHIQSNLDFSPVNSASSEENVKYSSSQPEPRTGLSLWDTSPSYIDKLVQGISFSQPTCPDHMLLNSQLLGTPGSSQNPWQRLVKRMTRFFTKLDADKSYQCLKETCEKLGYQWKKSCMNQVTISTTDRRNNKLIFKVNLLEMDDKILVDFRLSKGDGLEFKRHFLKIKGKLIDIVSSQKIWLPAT
Sequence of Eukaryotic translation initiation factor 2 subunit 2 (Homo sapiens) (P20042 whole entry): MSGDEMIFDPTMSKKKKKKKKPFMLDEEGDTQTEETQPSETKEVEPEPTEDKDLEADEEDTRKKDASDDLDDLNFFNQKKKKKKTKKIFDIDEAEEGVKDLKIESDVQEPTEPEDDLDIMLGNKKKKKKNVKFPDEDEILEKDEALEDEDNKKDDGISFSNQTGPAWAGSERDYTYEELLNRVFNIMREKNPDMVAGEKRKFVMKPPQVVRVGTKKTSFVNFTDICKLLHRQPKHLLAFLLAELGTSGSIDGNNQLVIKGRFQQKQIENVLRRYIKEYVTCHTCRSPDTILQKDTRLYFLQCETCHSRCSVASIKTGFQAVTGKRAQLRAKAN
Sequence of Serine/threonine-protein kinase pim-1 (Homo sapiens) (P11309 whole entry, looked up): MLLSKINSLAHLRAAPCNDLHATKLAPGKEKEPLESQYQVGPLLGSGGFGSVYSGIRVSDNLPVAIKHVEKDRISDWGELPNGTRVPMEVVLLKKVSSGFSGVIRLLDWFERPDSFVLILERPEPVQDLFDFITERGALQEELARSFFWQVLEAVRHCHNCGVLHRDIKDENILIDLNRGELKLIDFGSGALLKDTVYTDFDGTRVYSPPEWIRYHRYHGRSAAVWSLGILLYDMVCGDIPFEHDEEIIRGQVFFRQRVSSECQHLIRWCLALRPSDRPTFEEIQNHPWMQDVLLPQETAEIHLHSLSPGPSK
Sequence of Proto-oncogene tyrosine-protein kinase Src (Homo sapiens) (P12931 2-536 limits assumed): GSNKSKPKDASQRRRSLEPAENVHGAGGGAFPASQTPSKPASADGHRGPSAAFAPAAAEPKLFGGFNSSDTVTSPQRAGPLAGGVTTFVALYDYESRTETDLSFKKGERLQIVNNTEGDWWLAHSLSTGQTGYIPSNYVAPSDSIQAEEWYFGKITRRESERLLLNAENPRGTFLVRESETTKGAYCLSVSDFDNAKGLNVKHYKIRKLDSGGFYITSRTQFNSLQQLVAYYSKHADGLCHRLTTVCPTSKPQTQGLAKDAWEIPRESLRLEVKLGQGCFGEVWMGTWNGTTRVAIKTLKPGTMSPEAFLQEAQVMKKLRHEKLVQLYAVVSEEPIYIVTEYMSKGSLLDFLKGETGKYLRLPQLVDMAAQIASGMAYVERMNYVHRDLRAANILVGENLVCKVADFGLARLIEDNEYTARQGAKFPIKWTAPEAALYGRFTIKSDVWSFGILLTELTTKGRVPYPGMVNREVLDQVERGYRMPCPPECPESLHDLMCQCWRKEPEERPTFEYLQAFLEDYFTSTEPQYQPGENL
Sequence of Dual specificity tyrosine-phosphorylation-regulated kinase 2 (Homo sapiens) (Q92630 whole entry): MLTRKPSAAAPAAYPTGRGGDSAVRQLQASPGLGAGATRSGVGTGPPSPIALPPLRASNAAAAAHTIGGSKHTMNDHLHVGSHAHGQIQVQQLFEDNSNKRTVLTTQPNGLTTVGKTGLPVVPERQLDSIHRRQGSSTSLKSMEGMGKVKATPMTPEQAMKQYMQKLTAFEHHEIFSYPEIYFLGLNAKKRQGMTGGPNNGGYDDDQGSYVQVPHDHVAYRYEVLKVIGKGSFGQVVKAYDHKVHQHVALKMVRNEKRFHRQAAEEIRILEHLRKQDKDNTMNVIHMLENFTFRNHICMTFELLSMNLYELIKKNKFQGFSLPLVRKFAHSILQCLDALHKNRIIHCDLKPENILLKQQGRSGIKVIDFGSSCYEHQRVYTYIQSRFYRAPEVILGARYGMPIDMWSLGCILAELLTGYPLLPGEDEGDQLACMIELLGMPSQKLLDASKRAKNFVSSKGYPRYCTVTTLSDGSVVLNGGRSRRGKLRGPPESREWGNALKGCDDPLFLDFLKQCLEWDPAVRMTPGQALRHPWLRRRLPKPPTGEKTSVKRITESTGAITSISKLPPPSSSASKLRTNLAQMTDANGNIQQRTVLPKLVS
Sequence of Homeodomain-interacting protein kinase 1 (Homo sapiens) (Q86Z02 whole entry, looked up): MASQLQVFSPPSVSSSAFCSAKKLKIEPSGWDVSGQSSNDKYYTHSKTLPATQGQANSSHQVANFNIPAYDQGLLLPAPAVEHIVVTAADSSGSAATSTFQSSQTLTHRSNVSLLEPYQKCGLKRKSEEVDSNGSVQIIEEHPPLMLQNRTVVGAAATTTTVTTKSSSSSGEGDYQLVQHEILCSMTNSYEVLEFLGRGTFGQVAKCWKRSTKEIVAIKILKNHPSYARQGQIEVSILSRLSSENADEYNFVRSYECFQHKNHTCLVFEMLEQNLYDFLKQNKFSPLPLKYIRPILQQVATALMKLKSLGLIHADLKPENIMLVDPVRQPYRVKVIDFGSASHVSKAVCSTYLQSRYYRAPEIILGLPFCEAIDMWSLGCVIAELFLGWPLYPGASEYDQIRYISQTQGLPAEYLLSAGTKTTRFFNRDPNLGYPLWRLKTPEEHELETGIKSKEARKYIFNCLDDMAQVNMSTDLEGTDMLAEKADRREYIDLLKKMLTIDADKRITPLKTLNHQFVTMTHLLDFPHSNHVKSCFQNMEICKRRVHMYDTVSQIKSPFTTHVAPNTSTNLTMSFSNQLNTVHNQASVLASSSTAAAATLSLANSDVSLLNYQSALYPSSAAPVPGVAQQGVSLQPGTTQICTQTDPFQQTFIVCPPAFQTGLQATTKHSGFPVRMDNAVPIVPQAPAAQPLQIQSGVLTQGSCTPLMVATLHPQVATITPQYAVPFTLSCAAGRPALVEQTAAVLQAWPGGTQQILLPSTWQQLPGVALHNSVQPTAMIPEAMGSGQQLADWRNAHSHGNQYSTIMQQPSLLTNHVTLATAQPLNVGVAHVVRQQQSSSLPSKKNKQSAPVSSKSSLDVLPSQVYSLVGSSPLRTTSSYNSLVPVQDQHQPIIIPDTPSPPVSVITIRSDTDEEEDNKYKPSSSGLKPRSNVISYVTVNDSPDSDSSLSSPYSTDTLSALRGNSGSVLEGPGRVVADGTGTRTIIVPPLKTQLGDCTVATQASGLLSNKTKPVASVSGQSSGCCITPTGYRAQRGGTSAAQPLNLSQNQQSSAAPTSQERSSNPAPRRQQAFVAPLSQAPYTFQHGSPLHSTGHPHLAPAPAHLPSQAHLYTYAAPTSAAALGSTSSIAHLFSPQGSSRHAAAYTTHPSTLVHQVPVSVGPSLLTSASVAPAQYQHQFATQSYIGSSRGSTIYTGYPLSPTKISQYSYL
Sequence of Casein kinase I isoform gamma-1 (Homo sapiens) (Q9HCP0 whole entry, looked up, canonical isoform): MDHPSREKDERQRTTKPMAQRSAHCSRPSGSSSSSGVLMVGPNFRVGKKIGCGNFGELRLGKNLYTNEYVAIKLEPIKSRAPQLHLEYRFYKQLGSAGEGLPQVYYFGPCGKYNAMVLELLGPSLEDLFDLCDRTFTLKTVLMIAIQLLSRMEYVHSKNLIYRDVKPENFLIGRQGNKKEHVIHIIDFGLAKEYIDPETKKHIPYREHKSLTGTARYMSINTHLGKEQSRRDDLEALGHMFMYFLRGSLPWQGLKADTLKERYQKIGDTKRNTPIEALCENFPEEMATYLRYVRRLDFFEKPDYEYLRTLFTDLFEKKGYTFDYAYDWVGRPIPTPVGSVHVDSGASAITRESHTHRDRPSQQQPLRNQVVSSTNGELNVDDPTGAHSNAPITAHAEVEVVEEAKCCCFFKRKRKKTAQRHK

With Clc1ccc(N2CCN(c3ncnc4sc5c(c34)CCNC5)CC2)cc1.O=C(O)C(F)(F)F the inhibition [1] was 21%, the Activity [2] was 38% and the Activity [3] was 95%. The Activity (786-0) was “Dose-dependent-effect”, the inhibition [4] was 4% and the inhibition [5] was 2%. For the same molecule, the inhibition [6] was 6%, the inhibition [7] was 11% and the inhibition [8] was 0%. The inhibition [9] was 83%, the GI50 (U-937) was 7.5 µM and the Activity [10] was 72%. For the same molecule, the inhibition [11] was 5%, the inhibition (Homo sapiens) was 0% and the inhibition [12] was 9%. It also gave an inhibition [13] of 0%, an inhibition [14] of 0% and an inhibition [15] of 16%. For the same molecule, the inhibition [16] was 12%, the inhibition [17] was 5% and the Activity [18] was 17%. The inhibition [19] was 6%.
